Measured values from ChEMBL document CHEMBL5058577, “EUbOPEN Chemogenomics Library 2 (Multiplex)” (2022).

System: HEK-293T
Experiment: Multiplex assay against HEK293T
Assay type: toxicity, cell-based
Details: human
Outline: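 Compound was added to live cells that had been stained at seeding with Hoechst33342, BioTracker Green Microtubule Cytoskeleton Dye, MitoTracker Red and Annexin V Alexa Fluor 680, and imaging followed on a CQ1 microscope at 37°C and 5% CO2. CellPathfinder machine-learning gating divided cells into Hoechst high-intensity objects or normal cells, normal cells into healthy, pyknosed or fragmented nuclei, and pyknosed cells into mitotic or apoptotic. Tubulin, mitochondrial-mass and membrane-permeability phenotypes are per cents of healthy-nucleus cells.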

[1] = 12 h, 1 µM, compound concentration 1 uM, replicate 1
[2] = 12 h, 1 µM, compound concentration 1 uM, replicate 2
[3] = 12 h, 10 µM, compound concentration 10 uM, replicate 1
[4] = 12 h, 10 µM, compound concentration 10 uM, replicate 2
[5] = 24 h, 1 µM, compound concentration 1 uM, replicate 1
[6] = 24 h, 1 µM, compound concentration 1 uM, replicate 2
[7] = 24 h, 10 µM, compound concentration 10 uM, replicate 1
[8] = 24 h, 10 µM, compound concentration 10 uM, replicate 2
[9] = 48 h, 1 µM, compound concentration 1 uM, replicate 1
[10] = 48 h, 1 µM, compound concentration 1 uM, replicate 2
[11] = 48 h, 10 µM, compound concentration 10 uM, replicate 1
[12] = 48 h, 10 µM, compound concentration 10 uM, replicate 2

COc1c(C)cc(NC(=O)c2nn(Cc3ccc(F)cc3)c3c2CN(C(=O)c2ccc[nH]2)C[C@]3(C)C(N)=O)cc1C
Population Apoptotic (%) [1]: 42%
Population Fragmented Nuclei (%) [1]: 6%
Population Healthy Nuclei (%) [1]: 79%
Population Hoechst High Intensity Objects (%) [1]: 7%
Population Membrane Permeable-Phenotype (%) [1]: 0%
Population Mitochondria Different-Phenotype (%) [1]: 51%
Population Mitotic Cells (%) [1]: 57%
Population Normal (%) [1]: 92%
Population Pyknosed Nuclei (%) [1]: 13%
Population Tubulin-Different-Phenotype (%) [1]: 36%
Total Cell Count [1]: 426
Population Apoptotic (%) [2]: 38%
Population Fragmented Nuclei (%) [2]: 7%
Population Healthy Nuclei (%) [2]: 75%
Population Hoechst High Intensity Objects (%) [2]: 5%
Population Mitochondria Different-Phenotype (%) [2]: 58%
Population Mitotic Cells (%) [2]: 61%
Population Normal (%) [2]: 94%
Population Pyknosed Nuclei (%) [2]: 17%
Population Tubulin-Different-Phenotype (%) [2]: 29%
Total Cell Count [2]: 304
Population Apoptotic (%) [3]: 67%
Population Fragmented Nuclei (%) [3]: 4%
Population Healthy Nuclei (%) [3]: 77%
Population Hoechst High Intensity Objects (%) [3]: 13%
Population Membrane Permeable-Phenotype (%) [3]: 0%
Population Mitochondria Different-Phenotype (%) [3]: 90%
Population Mitotic Cells (%) [3]: 32%
Population Normal (%) [3]: 86%
Population Pyknosed Nuclei (%) [3]: 17%
Population Tubulin-Different-Phenotype (%) [3]: 62%
Total Cell Count [3]: 383
Population Apoptotic (%) [4]: 59%
Population Fragmented Nuclei (%) [4]: 6%
Population Healthy Nuclei (%) [4]: 71%
Population Mitochondria Different-Phenotype (%) [4]: 95%
Population Mitotic Cells (%) [4]: 40%
Population Pyknosed Nuclei (%) [4]: 21%
Population Tubulin-Different-Phenotype (%) [4]: 63%
Total Cell Count [4]: 285
Population Apoptotic (%) [5]: 21%
Population Fragmented Nuclei (%) [5]: 7%
Population Healthy Nuclei (%) [5]: 80%
Population Hoechst High Intensity Objects (%) [5]: 4%
Population Membrane Permeable-Phenotype (%) [5]: 0%
Population Mitochondria Different-Phenotype (%) [5]: 30%
Population Mitotic Cells (%) [5]: 78%
Population Normal (%) [5]: 95%
Population Pyknosed Nuclei (%) [5]: 12%
Population Tubulin-Different-Phenotype (%) [5]: 24%
Total Cell Count [5]: 574
Population Apoptotic (%) [6]: 51%
Population Fragmented Nuclei (%) [6]: 5%
Population Healthy Nuclei (%) [6]: 86%
Population Mitochondria Different-Phenotype (%) [6]: 43%
Population Mitotic Cells (%) [6]: 48%
Population Pyknosed Nuclei (%) [6]: 7%
Population Tubulin-Different-Phenotype (%) [6]: 16%
Total Cell Count [6]: 422
Population Apoptotic (%) [7]: 53%
Population Fragmented Nuclei (%) [7]: 6%
Population Healthy Nuclei (%) [7]: 73%
Population Hoechst High Intensity Objects (%) [7]: 11%
Population Membrane Permeable-Phenotype (%) [7]: 0%
Population Mitochondria Different-Phenotype (%) [7]: 91%
Population Mitotic Cells (%) [7]: 46%
Population Normal (%) [7]: 88%
Population Pyknosed Nuclei (%) [7]: 19%
Population Tubulin-Different-Phenotype (%) [7]: 61%
Total Cell Count [7]: 403
Population Apoptotic (%) [8]: 67%
Population Fragmented Nuclei (%) [8]: 5%
Population Healthy Nuclei (%) [8]: 74%
Population Hoechst High Intensity Objects (%) [8]: 15%
Population Mitochondria Different-Phenotype (%) [8]: 92%
Population Mitotic Cells (%) [8]: 32%
Population Normal (%) [8]: 84%
Population Tubulin-Different-Phenotype (%) [8]: 56%
Total Cell Count [8]: 313
Population Apoptotic (%) [9]: 21%
Population Fragmented Nuclei (%) [9]: 11%
Population Healthy Nuclei (%) [9]: 81%
Population Hoechst High Intensity Objects (%) [9]: 2%
Population Membrane Permeable-Phenotype (%) [9]: 1%
Population Mitochondria Different-Phenotype (%) [9]: 25%
Population Mitotic Cells (%) [9]: 78%
Population Normal (%) [9]: 97%
Population Pyknosed Nuclei (%) [9]: 6%
Population Tubulin-Different-Phenotype (%) [9]: 18%
Total Cell Count [9]: 920
Population Apoptotic (%) [10]: 39%
Population Fragmented Nuclei (%) [10]: 12%
Population Hoechst High Intensity Objects (%) [10]: 3%
Population Mitochondria Different-Phenotype (%) [10]: 28%
Population Mitotic Cells (%) [10]: 60%
Population Normal (%) [10]: 96%
Population Tubulin-Different-Phenotype (%) [10]: 9%
Total Cell Count [10]: 652
Population Apoptotic (%) [11]: 60%
Population Fragmented Nuclei (%) [11]: 8%
Population Healthy Nuclei (%) [11]: 76%
Population Hoechst High Intensity Objects (%) [11]: 14%
Population Membrane Permeable-Phenotype (%) [11]: 0%
Population Mitochondria Different-Phenotype (%) [11]: 93%
Population Mitotic Cells (%) [11]: 39%
Population Normal (%) [11]: 85%
Population Pyknosed Nuclei (%) [11]: 15%
Population Tubulin-Different-Phenotype (%) [11]: 66%
Total Cell Count [11]: 467
Population Apoptotic (%) [12]: 80%
Population Fragmented Nuclei (%) [12]: 9%
Population Healthy Nuclei (%) [12]: 81%
Population Hoechst High Intensity Objects (%) [12]: 10%
Population Mitochondria Different-Phenotype (%) [12]: 90%
Population Mitotic Cells (%) [12]: 19%
Population Normal (%) [12]: 89%
Population Pyknosed Nuclei (%) [12]: 9%
Population Tubulin-Different-Phenotype (%) [12]: 59%
Total Cell Count [12]: 376
